Results: ChEMBL document CHEMBL2163279, “Discovery of novel small molecule inhibitors of dengue viral NS2B-NS3 protease using virtual screening and scaffold hopping” (J Med Chem, 2012)

Legend:
[1] = (§1) Inhibition of Dengue virus 2 NS2B-NS3 protease preincubated for 15 mins before Dabcyl- Lys-Gln-Arg-Arg-Gly-Arg-Ile-Glu-Edans substrate addition by fluorimetric assay; parameters: species or system dengue virus type 2
dengue virus type 2 [2] = assay: Inhibition of Dengue virus 2 NS2B-NS3 protease at 100 uM preincubated for 15 mins before Dabcyl- Lys-Gln-Arg-Arg-Gly-Arg-Ile-Glu-Edans substrate addition by fluorimetric assay
[3] = Selectivity index, ratio of CC50 for BHK cells to IC50 for Dengue virus 2 infected in BHK-D2RepT cells; format: functional
Method in brief: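 Selectivity index = CC50 / IC50. CC50 is from the 48 h MTT assay in nontransfected BHK cells; IC50 is from the 48 h luciferase read in BHK-D2RepT replicon cells, 96-well format.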

[4] = Cytotoxicity against BHK cells incubated for 48 hrs by MTT assay; format: cell-based, Mesocricetus auratus; details: hamster
Method in brief: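 Nontransfected BHK cells, about 5×10⁴ per well, were treated the next day with various compound concentrations for 48 h. Viability was measured by MTT. CC50 is the concentration giving 50% of control cell number; mean of three independent experiments.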

dengue virus type 2 [5] = assay: Antiviral activity against Dengue virus 2 infected in BHK-D2RepT cells assessed as reduction in viral replication incubated for 48 hrs by luciferase reporter replicon-based assay; format: functional, organism-based
Method in brief: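 Cells used were BHK-D2RepT: BHK carrying a DENV-2 (New Guinea C) firefly-luciferase replicon, maintained in DMEM/10% FBS/200 μg/mL G418. Seeded at 5×10⁴ cells/well for 24 h, then exposed to compound for 48 h (DMSO <0.2%). Medium was replaced before the Bright-Glo luciferase read. Triplicate wells with six control wells. IC50 is the concentration giving 50% of control luciferase signal; mean of three independent experiments.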

dengue virus type 2 [6] = assay: as §1
dengue virus type 2 [7] = assay: Inhibition of Dengue virus 2 NS2B-NS3 protease at 25 uM preincubated for 15 mins before substrate addition
dengue virus type 2 [8] = assay: Inhibition of Dengue virus 2 NS2B-NS3 protease at 12.5 uM preincubated for 15 mins before substrate addition
dengue virus type 2 [9] = assay: Inhibition of Dengue virus 2 NS2B-NS3 protease at 50 uM preincubated for 15 mins before substrate addition

| Structure (SMILES) | IC50 [1] | inhibition (dengue virus type 2 [2]) | further results |
| --- | --- | --- | --- |
| O=C(N/N=C\CCc1ccccc1)c1cc(/C=N/Nc2cccc(Br)c2)nc2ccccc12 | 19.9 µM |  |  |
| COc1ccc(-c2csc(N3N=C(c4ccc([N+](=O)[O-])cc4)/C(=N\Nc4ccc(C(N)=O)cc4)C3=O)n2)cc1 | 220 µM |  |  |
| NS(=O)(=O)c1ccc(N/N=C/c2cc(C(=O)N/N=C\Cc3ccccc3)c3ccccc3n2)cc1 | > 100 µM | 31.1% |  |
| O=C(N/N=C\C=C\c1ccccc1)c1cc(/C=N/Nc2cccc(Cl)c2)nc2ccccc12 | 14.3 µM |  |  |
| O=C(N/N=C\CCc1ccccc1)c1cc(/C=N/Nc2cccc(C(F)(F)F)c2)nc2ccccc12 | > 100 µM | 20.9% |  |
| O=C(N/N=C\Cc1ccccc1)c1cc(/C=N/Nc2cccc(C(F)(F)F)c2)nc2ccccc12 | 19.8 µM |  | Ratio CC50/IC50 [3]: 0.2; CC50 at 48 h [4]: 16.4 µM; IC50 (dengue virus type 2 [5]): 73.4 µM |
| CCOC(=O)c1cc(/C=N/Nc2nc3ccccc3[nH]2)cc(/C=N/Nc2nc3ccccc3[nH]2)c1 | 29.5 µM |  |  |
| O=C(N/N=C\C=C\c1ccccc1)c1cc(/C=N/Nc2cccc([N+](=O)[O-])c2)nc2ccccc12 | 22 µM |  | Ratio CC50/IC50 [3]: 0.3; CC50 at 48 h [4]: 25 µM; IC50 (dengue virus type 2 [5]): 74.9 µM |
| COc1c(C)c2c(c(O)c1C/C=C(\C)CCC(=O)O)C(=O)OC2 [MYCOPHENOLIC ACID] |  |  | Ratio CC50/IC50 [3]: 2.7; CC50 at 48 h [4]: 1.9 µM; IC50 (dengue virus type 2 [5]): 0.7 µM |
| Oc1c(/C=N/Nc2nc3ccccc3[nH]2)cccc1/C=N/Nc1nc2ccccc2[nH]1 | > 100 µM | 31.9% |  |
| CCOC(=O)c1cc(/C=N/Nc2ccc([N+](=O)[O-])cc2)c(O)c(/C=N/Nc2ccc([N+](=O)[O-])cc2)c1 | 14.6 µM |  |  |
| CCOC(=O)c1cc(/C=N/Nc2ccc(C(C)C)cc2)c(O)c(/C=N/Nc2ccc(C(C)C)cc2)c1 | 39.5 µM |  | Ratio CC50/IC50 [3]: 3.7; CC50 at 48 h [4]: 29.7 µM; IC50 (dengue virus type 2 [5]): 8 µM |
| O=C(N/N=C\C=C\c1ccccc1)c1cc(/C=N/Nc2cccc(C(F)(F)F)c2)nc2ccccc12 | > 100 µM | 27.4% |  |
| CCOC(=O)c1cc(/C=N/Nc2nc3ccccc3[nH]2)c(O)c(/C=N/Nc2nc3ccccc3[nH]2)c1 | 13.1 µM |  | inhibition (dengue virus type 2 [6]): Dose-dependent effect; Ratio CC50/IC50 [3]: 0.4; CC50 at 48 h [4]: 12.6 µM; IC50 (dengue virus type 2 [5]): 35.9 µM |
| O=C(N/N=C/CCc1ccccc1)c1cc(/C=N/Nc2cccc(Cl)c2)nc2ccccc12 | 29 µM |  |  |
| COc1cc(/C=C/C(=O)CC(=O)/C=C/c2ccc(O)c(OC)c2)ccc1O [CURCUMIN] |  |  | Ratio CC50/IC50 [3]: 3.5; CC50 at 48 h [4]: 14.8 µM; IC50 (dengue virus type 2 [5]): 4.2 µM |
| O=C(N/N=C\Cc1ccccc1)c1cc(/C=N/Nc2cccc(Cl)c2)nc2ccccc12 | 28.1 µM |  | Ratio CC50/IC50 [3]: 0.3; CC50 at 48 h [4]: 19.7 µM; IC50 (dengue virus type 2 [5]): 61.3 µM |
| CCNC(=S)N/N=C\c1cc(C(=O)OCC)cc(/C=N\NC(=S)NCC)c1O | > 100 µM | 28.2% |  |
| O=C(N/N=C\Cc1ccccc1)c1cc(/C=N/Nc2cccc(Br)c2)nc2ccccc12 | 9.45 µM |  | Ratio CC50/IC50 [3]: >4.1; CC50 at 48 h [4]: > 100 µM; IC50 (dengue virus type 2 [5]): 24.7 µM |
| NS(=O)(=O)c1ccc(N/N=C/c2cc(C(=O)N/N=C\C=C\c3ccccc3)c3ccccc3n2)cc1 | 7.46 µM |  | inhibition (dengue virus type 2 [6]): Dose-dependent effect; inhibition (dengue virus type 2 [7]): 37.1%; inhibition (dengue virus type 2 [8]): 21.4%; inhibition (dengue virus type 2 [9]): 63.3% |
| NS(=O)(=O)c1ccc(N/N=C/c2cc(C(=O)N/N=C\CCc3ccccc3)c3ccccc3n2)cc1 | 36 µM |  |  |
| O=C(NCCCc1ccccc1)c1cc(/C=N/Nc2cccc(Br)c2)nc2ccccc12 | > 100 µM | 24.2% |  |
| CCOC(=O)c1cc(/C=N\NC(N)=S)c(O)c(/C=N\NC(N)=S)c1 | > 100 µM | 24.4% |  |

Further lines, with some results ahead:

| IC50 [1] | inhibition (dengue virus type 2 [2]) | Structure (SMILES) | further results |
| --- | --- | --- | --- |
| > 100 µM | 29.4% | NS(=O)(=O)c1ccc(N/N=C/c2cc(C(=O)NCCCCc3ccccc3)c3ccccc3n2)cc1 |  |
| > 100 µM | 35.4% | CCOC(=O)c1cc(/C=N/NC(=O)c2ccc3c(c2)OCO3)c(O)c(/C=N/NC(=O)c2ccc3c(c2)OCO3)c1 |  |
| > 100 µM | 28% | CCOC(=O)c1cc(/C=N/N2C(=O)c3ccccc3C2=O)c(O)c(/C=N/N2C(=O)c3ccccc3C2=O)c1 |  |
| 7.83 µM |  | NS(=O)(=O)c1ccc(N/N=C/c2cc(C(=O)N/N=C/c3cccc(O)c3)c3ccccc3n2)cc1 |  |
| > 100 µM | 44.1% | CCOC(=O)c1cc(/C=N/NC(=O)Nc2ccccc2)c(O)c(/C=N/NC(=O)Nc2ccccc2)c1 |  |
| > 100 µM | 30.6% | O=C(NCCCCc1ccccc1)c1cc(/C=N/Nc2cccc(Br)c2)nc2ccccc12 |  |
| > 100 µM | 32.1% | O=C(NCCCc1ccccc1)c1cc(/C=N/Nc2cccc(Cl)c2)nc2ccccc12 |  |
| 35.3 µM |  | O=C(O)c1cccc(N/N=C/c2cc(C(=O)NCCCCc3ccccc3)c3ccccc3n2)c1 | Ratio CC50/IC50 [3]: 4.5; CC50 at 48 h [4]: 49.7 µM; IC50 (dengue virus type 2 [5]): 11 µM |
| 41.2 µM |  | O=C(O)c1cccc(N/N=C/c2cc(C(=O)NCCCc3ccccc3)c3ccccc3n2)c1 | Ratio CC50/IC50 [3]: 2.1; CC50 at 48 h [4]: 64.3 µM; IC50 (dengue virus type 2 [5]): 30.9 µM |
| 242 µM |  | O=C(CCCC(=O)/C(=C\c1ccc2c(c1)OCO2)CC(=O)c1ccccc1)OCCCl |  |
| > 100 µM | 20.6% | NS(=O)(=O)c1ccc(N/N=C/c2cc(C(=O)NCCCc3ccccc3)c3ccccc3n2)cc1 |  |
| 48.6 µM |  | CCOC(=O)c1cc(C)c(O)c(/C=N/Nc2nc3ccccc3[nH]2)c1 |  |
